One may read the MIC as the lowest concentration that inhibits growth of the organism. As a reminder, the IC50 is the midpoint of a concentration-inhibition curve.

One test deals with Staphylococcus aureus. In words: Antibacterial activity against Staphylococcus aureus ATCC 25923 after 24 hrs by broth dilution method. It is filed as functional. The conditions noted are these: ATCC 25923, 24 h. In a few lines:
(§1)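 CLSI broth microdilution in Mueller-Hinton broth, with levofloxacin as positive control. Final inoculum was 1 × 10^5 cfu/mL. Compounds were tested at final concentrations from 128 to 0.125 μg/mL in 2-fold serial dilutions. Plates were incubated for 24 h at 37 °C. MIC was read as the lowest concentration giving no visible growth.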
Background: In broth dilution the organism is exposed to a series of concentrations in liquid medium.

The subject of another test is Enterococcus faecalis. In words: Antibacterial activity against Enterococcus faecalis ATCC 29212 after 24 hrs by broth dilution method. It is filed as functional. The conditions noted are these: ATCC 29212, 24 h. The gist of the method: as §1
Another test relates to Bacillus subtilis. Kind of test: Antibacterial activity against Bacillus subtilis ATCC 6633 after 24 hrs by broth dilution method. In kind it is functional. The conditions noted are these: ATCC 6633, 24 h. The gist of the method:
as §1

The subject of test [1] is Mycolicibacterium smegmatis. In words: Antibacterial activity against Mycobacterium smegmatis MC2 155 after 24 hrs by broth dilution method. It is filed as functional. The conditions noted are these: str. MC2 155, 24 h. The gist of the method: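 CLSI broth microdilution MIC. Medium: Middlebrook 7H9 broth. Serial 2-fold dilutions give final concentrations of 128 to 0.125 μg/mL. Final inoculum is 1 × 10^5 cfu/mL. Incubation is 24 h at 37 °C. MIC is the lowest concentration with no visible growth. Levofloxacin serves as positive control.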

For test [2], the system named is Mycobacterium tuberculosis. Kind of test: Antibacterial activity against Mycobacterium tuberculosis H37Rv after 14 days by broth dilution method. It is filed as functional. The conditions noted are these: 336 h. The gist of the method: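 Broth microdilution per CLSI in Middlebrook 7H9 broth. Compounds run at final 128 to 0.125 μg/mL (2-fold series) against an inoculum of 1 × 10^5 cfu/mL final. Plates incubated 14 days at 37 °C. Endpoint is the lowest concentration without visible growth. Levofloxacin is the positive control.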

The subject of the next test is Pseudomonas aeruginosa. In words: Antibacterial activity against Pseudomonas aeruginosa ATCC 27853 after 24 hrs by broth dilution method. The conditions noted are these: ATCC 27853, 24 h. It is filed as functional. The gist of the method:
as §1

A further test relates to Morganella morganii. Kind of test: Antibacterial activity against multidrug-resistant Morganella morganii 07-09 after 24 hrs by broth dilution method. In kind it is functional. The conditions noted are these: 07-09, 24 h. The gist of the method: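 Mueller-Hinton broth microdilution following CLSI. Strains came from ATCC or clinical isolates. Final compound range 128 to 0.125 μg/mL by 2-fold dilution, inoculum 1 × 10^5 cfu/mL final. Incubated 24 h at 37 °C. MIC read as the lowest concentration showing no visible growth. Levofloxacin is the positive control.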

A further test concerns Escherichia coli. In words: Antibacterial activity against Escherichia coli ATCC 25922 after 24 hrs by broth dilution method. It is filed as functional. The conditions noted are these: ATCC 25922, 24 h. The gist of the method:
as §1

A further test deals with Candida albicans. Kind of test: Antifungal activity against Candida albicans ATCC 10231 after 24 hrs by broth dilution method. In kind it is functional. The conditions noted are these: ATCC 10231, 24 h. In a few lines:
as §1

In the next test the test system is A549. Kind of test: Cytotoxicity against human A549 cells after 96 hrs by MTT assay. In kind it is functional, cell-based. The conditions noted are these: A549, 96 h. On the technique in general: Tetrazolium assays rely on reduction of a dye to a coloured formazan, in cell work by metabolically active cells.
The subject of a further test is HepG2. Kind of test: Cytotoxicity against human […] cells after 96 hrs by MTT assay. It is filed as functional, cell-based. The conditions noted are these: HepG2, 96 h.
In a further test the test system is HeLa. Kind of test: Cytotoxicity against human HeLa cells after 96 hrs by MTT assay. In kind it is functional, cell-based.

Values after ≈ are worked out from the molar mass of the structure shown.

As for `CC(=O)N[C@@H](CCCN)CC(=O)N[C@@H]1[C@H](O)[C@@H](O)[C@@H](COC(N)=O)O[C@H]1/N=C1\N[C@@H]2[C@H](O)CNC(=O)[C@H]2N1`, the MIC (against Staphylococcus aureus; in the test with Enterococcus faecalis; with Bacillus subtilis; in test [1]; in test [2]; in the test with Pseudomonas aeruginosa) was more than 128 µg/mL in each case. For the same molecule, the minimal inhibitory concentration (MIC) against Morganella morganii, against Escherichia coli and against Candida albicans was more than 128 µg/mL throughout. The concentration for half-maximal inhibition (IC50) in the test on A549, in the test with HepG2 and in the test on HeLa was more than 10 µM each time.

For the molecule `CC(=O)N[C@@H](CCCN)CC(=O)N[C@@H]1[C@H](O)[C@@H](O)[C@@H](COC(N)=O)O[C@H]1/N=C1\N[C@H]([C@H](O)CN)[C@@H](C(=O)O)N1`, the MIC (with Staphylococcus aureus; against Enterococcus faecalis; in the test on Bacillus subtilis; in test [1]; in test [2]; in the test with Pseudomonas aeruginosa) was more than 128 µg/mL each time. Besides, the minimal inhibitory concentration (MIC) against Morganella morganii, in the test on Escherichia coli and against Candida albicans was more than 128 µg/mL in each case. Further, the IC50 in the test with A549, in the test on HepG2 and in the test on HeLa was more than 10 µM throughout.

For the molecule `CC(=O)N[C@@H](CCCN)CC(=O)N[C@@H]1[C@H](O)[C@@H](O)[C@@H](COC(N)=O)O[C@H]1/N=C1\N[C@@H]2[C@H](O)CNC(=O)[C@@H]2N1`, the minimum inhibitory concentration (MIC) (against Staphylococcus aureus; with Enterococcus faecalis; against Bacillus subtilis; in test [1]; in [2]; against Pseudomonas aeruginosa) was more than 128 µg/mL each time. Besides, the MIC against Morganella morganii, against Escherichia coli and in the test on Candida albicans was more than 128 µg/mL in each case. The IC50 with A549, with HepG2 and in the test with HeLa was more than 10 µM each time.

Regarding `CC(=O)N[C@@H](CCCN)CC(=O)N[C@@H]1[C@H](O)[C@@H](O)[C@@H](COC(N)=O)O[C@@H]1/N=C1\N[C@@H]2[C@H](O)CNC(=O)[C@H]2N1`, the MIC (in the test on Staphylococcus aureus; in the test with Enterococcus faecalis; with Bacillus subtilis; in test [1]; in test [2]; with Pseudomonas aeruginosa) was more than 128 µg/mL each time. Moreover, the MIC in the test with Morganella morganii, against Escherichia coli and against Candida albicans was more than 128 µg/mL each time. The concentration for half-maximal inhibition (IC50) with A549, in the test with HepG2 and with HeLa was more than 10 µM throughout.

For `NCCC[C@H](N)CC(=O)NCCC[C@H](N)CC(=O)N[C@@H]1[C@H](O)[C@@H](O)[C@@H](COC(N)=O)O[C@H]1/N=C1\N[C@@H]2[C@H](O)CNC(=O)[C@H]2N1`, the MIC in the test with Staphylococcus aureus was more than 128 µg/mL; against Enterococcus faecalis, more than 128 µg/mL; in the test on Bacillus subtilis it was 16 µg/mL (≈ 25.4 µM); in [1], 64 µg/mL (≈ 101 µM); in [2], more than 128 µg/mL; with Pseudomonas aeruginosa it was more than 128 µg/mL. The MIC was more than 128 µg/mL against Morganella morganii, more than 128 µg/mL with Escherichia coli and 32 µg/mL (≈ 50.7 µM) against Candida albicans. The half-maximal inhibitory concentration (IC50) in the test on A549, in the test on HepG2 and in the test with HeLa was more than 10 µM throughout.

Take `CC(=O)N[C@@H](CCCNC(=O)C[C@@H](N)CCCNC(=O)C[C@@H](N)CCCN)CC(=O)N[C@@H]1[C@H](O)[C@@H](OC(N)=O)[C@@H](CO)O[C@H]1NC1=N[C@@H]2C(=O)NC[C@@H](O)[C@H]2N1`: the minimum inhibitory concentration (MIC) (with Staphylococcus aureus; in the test with Enterococcus faecalis; in the test on Bacillus subtilis; in test [1]; in test [2]; with Pseudomonas aeruginosa) was more than 128 µg/mL in each case. In addition, the minimum inhibitory concentration (MIC) against Morganella morganii, against Escherichia coli and against Candida albicans was more than 128 µg/mL throughout. For the same molecule, the IC50 with A549, with HepG2 and in the test with HeLa was more than 10 µM throughout.

`CC(=O)N[C@@H](CCCNC(=O)C[C@@H](N)CCCN)CC(=O)N[C@@H]1[C@H](O)[C@@H](OC(N)=O)[C@@H](CO)O[C@H]1/N=C1\N[C@@H]2[C@H](O)CNC(=O)[C@H]2N1`: the MIC (against Staphylococcus aureus; against Enterococcus faecalis; with Bacillus subtilis; in test [1]; in test [2]; in the test on Pseudomonas aeruginosa) was more than 128 µg/mL each time. Moreover, the MIC against Morganella morganii, with Escherichia coli and against Candida albicans was more than 128 µg/mL each time. Also, the IC50 with A549, in the test on HepG2 and in the test on HeLa was more than 10 µM in each case.

As to `C[C@H]1COc2c(N3CCN(C)CC3)c(F)cc3c(=O)c(C(=O)O)cn1c23.C[C@H]1COc2c(N3CCN(C)CC3)c(F)cc3c(=O)c(C(=O)O)cn1c23.O` [LEVOFLOXACIN], the MIC against Staphylococcus aureus was 0.12 µg/mL; in the test with Enterococcus faecalis it was 0.5 µg/mL; in the test with Bacillus subtilis it was 0.12 µg/mL; in test [1] it was 1 µg/mL; in test [2] it was 0.5 µg/mL; in the test on Pseudomonas aeruginosa it was 0.25 µg/mL. The minimum inhibitory concentration (MIC) is 16 µg/mL in the test on Morganella morganii and more than 128 µg/mL with Candida albicans.

For the molecule `NCCC[C@H](N)CC(=O)NCCC[C@H](N)CC(=O)N[C@@H]1[C@H](O)[C@@H](OC(N)=O)[C@@H](CO)O[C@H]1NC1=N[C@@H]2C(=O)NC[C@@H](O)[C@H]2N1` [STREPTOTHRICIN E], the minimum inhibitory concentration (MIC) is 4 µg/mL (≈ 6.34 µM) with Staphylococcus aureus; 64 µg/mL (≈ 101 µM) in the test on Enterococcus faecalis; 1 µg/mL (≈ 1.59 µM) against Bacillus subtilis; 4 µg/mL (≈ 6.34 µM) in test [1]; 16 µg/mL (≈ 25.4 µM) in test [2]; 64 µg/mL (≈ 101 µM) against Pseudomonas aeruginosa. The minimum inhibitory concentration (MIC) with Morganella morganii amounted to 4 µg/mL (≈ 6.34 µM); in the test on Escherichia coli, 16 µg/mL (≈ 25.4 µM); against Candida albicans it was 1 µg/mL (≈ 1.59 µM). Further, the IC50 in the test with A549, in the test with HepG2 and in the test with HeLa was more than 10 µM in each case.

The record behind these values is ChEMBL document CHEMBL1799937, “Streptothricin derivatives from Streptomyces sp. I08A 1776” (J Nat Prod, 2011).
